Reference: ChEMBL document CHEMBL1156957, “Synthesis, antitubulin, and antiproliferative SAR of analogues of 2-methoxyestradiol-3,17-O,O-bis-sulfamate” (J Med Chem, 2010)

Experiments:
OVCAR-3 = assay: Antiproliferative activity against human OVCAR-3 cells after 96 hrs by WST-1 assay; assay type: functional; conditions: OVCAR-3, 96 h
DU-145 = assay: Antiproliferative activity against human DU145 cells after 96 hrs by WST-1 assay; assay type: functional; conditions: DU-145, 96 h
Outline: (§1)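 DU-145 and MDA-MB-231 cells kept in RPMI-1640 with 10% FBS, penicillin and streptomycin at 37 °C, 5% CO2. Seeded at 5000 cells/well and exposed to 10^-9–10^-4 M compound or vehicle for 96 h. Live cells counted by WST-1. Viability taken as percent of mean control and GI50 derived. Triplicate experiments.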

UACC-62 = assay: Antiproliferative activity against human UACC62 cells after 96 hrs by WST-1 assay; assay type: functional; conditions: UACC-62, 96 h
HOP-62 = assay: Antiproliferative activity against human HOP62 cells after 96 hrs by WST-1 assay; assay type: functional; conditions: HOP-62, 96 h
SN12C = assay: Antiproliferative activity against human SN12C cells after 96 hrs by WST-1 assay; assay type: functional
HCT-116 = assay: Antiproliferative activity against human HCT116 cells after 96 hrs by WST-1 assay; assay type: functional; conditions: HCT-116, 96 h
SF-539 = assay: Antiproliferative activity against human SF539 cells after 96 hrs by WST-1 assay; assay type: functional; conditions: SF-539, 96 h
Bos taurus = species on record: Bos taurus; assay: Displacement of [3H]colchicine from bovine brain tubulin at 5 uM after 10 mins
MDA-MB-231 = assay: Antiproliferative activity against human MDA-MB-231 cells after 96 hrs by WST-1 assay; assay type: functional; conditions: MDA-MB-231, 96 h; outline: as §1
[1] = Inhibition of bovine brain tubulin assembly assessed as decrease in turbidity after 20 mins; design: species or system Bos taurus
Outline: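 Bovine brain tubulin at 1.0 mg/mL (10 μM) preincubated 15 min at 30 °C with varying compound concentrations, no GTP. Chilled on ice, then GTP added (0.4 mM final). Baseline taken at 0 °C, then rapid jump to 30 °C and turbidity rise followed spectrophotometrically for 20 min. IC50 is the concentration halving the turbidity increase.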

MCF7 = assay: Antiproliferative activity against human MCF7 cells after 96 hrs by WST-1 assay; assay type: functional; conditions: MCF7, 96 h

Compound	GI50 (OVCAR-3) [µM]	GI50 (DU-145) [µM]	GI50 (UACC-62) [µM]	GI50 (HOP-62) [µM]	GI50 (SN12C) [µM]	GI50 (HCT-116) [µM]	GI50 (SF-539) [µM]	inhibition (Bos taurus) [%]	GI50 (MDA-MB-231) [µM]	IC50 [1] [µM]	GI50 (MCF7) [µM]
CCc1cc2c(cc1OS(N)(=O)=O)CC[C@@H]1[C@@H]2CC[C@]2(C)[C@@H](OS(C)(=O)=O)CC[C@@H]12	< 0.01	0.57	< 0.01	< 0.01	< 0.01	< 0.01	< 0.01	49	0.2	1.6	
CCc1cc2c(cc1O)CC[C@@H]1[C@@H]2CC[C@]2(C)[C@@H](NS(C)(=O)=O)CC[C@@H]12		> 100									
CCc1cc2c(cc1OS(N)(=O)=O)CC[C@@H]1[C@@H]2CC[C@]2(C)[C@@H](CS(C)(=O)=O)CC[C@@H]12	< 0.01	0.19	10.7	< 0.01	< 0.01	< 0.01	< 0.01	37	0.23	2.1	
COc1cc2c(cc1OCc1ccccc1)CC[C@@H]1[C@@H]2CC[C@]2(C)[C@@H](OS(C)(=O)=O)CC[C@@H]12	2.9		14.4	6.9	19.9	5.9	4.6				
COc1cc2c(cc1O)CC[C@@H]1[C@@H]2CC[C@]2(C)[C@@H](OS(C)(=O)=O)CC[C@@H]12		4.2							2.37		
COc1cc2c(cc1OS(N)(=O)=O)CC[C@@H]1[C@@H]2CC[C@]2(C)[C@@H](OS(C)(=O)=O)CC[C@@H]12	0.54	0.52	0.65	1.17	3.1	0.78	0.34		0.23		
COc1cc2c(cc1O)CC[C@@H]1[C@@H]2CC[C@]2(C)[C@@H](NS(C)(=O)=O)CC[C@@H]12	> 100	> 100	> 100	> 100	> 100	60.3	> 100				
COc1cc2c(cc1OS(N)(=O)=O)CC[C@@H]1[C@@H]2CC[C@]2(C)C(=O)CC[C@@H]12		0.46						22	0.12	3.3	
CCCc1cc2c(cc1OS(N)(=O)=O)CC[C@@H]1[C@@H]2CC[C@]2(C)C(OS(N)(=O)=O)CC[C@@H]12 (some centres undefined)		3.4								20	
COc1cc2c(cc1O)CC[C@@H]1[C@@H]2CC[C@]2(C)[C@@H](O)CC[C@@H]12 [2-METHOXYESTRADIOL]	0.21	1.22	0.36	0.7	0.95	0.47	0.32	17		7	
CCc1cc2c(cc1O)CC[C@@H]1[C@@H]2CC[C@]2(C)[C@@H](C[N+](=O)[O-])CC[C@@H]12		12.2							10.4		
CCc1cc2c(cc1O)CC[C@@H]1[C@@H]2CC[C@]2(C)[C@@H](CN(C)C)CC[C@@H]12	39.8	10.1	18.6	21.4	43.7	11.5	16.2		9.5		
Cc1cc2c(cc1OS(N)(=O)=O)CC[C@@H]1[C@@H]2CC[C@]2(C)C(OS(N)(=O)=O)CC[C@@H]12 (some centres undefined)		0.38						46		1.3	
CCc1cc2c(cc1OS(N)(=O)=O)CC[C@@H]1[C@@H]2CC[C@]2(C)[C@@H](NS(C)(=O)=O)CC[C@@H]12	0.71	0.84	5.89	4.17	6.92	4.37	0.47		3.52		
COc1cc2c(cc1O)CC[C@@H]1[C@@H]2CC[C@]2(C)[C@@H](N)CC[C@@H]12		2.64							3.56		
CCc1cc2c(cc1OS(N)(=O)=O)CC[C@@H]1[C@@H]2CC[C@]2(C)[C@@H](C[N+](=O)[O-])CC[C@@H]12	0.025	0.14	0.063	0.031	0.066	0.041	0.021	74	0.17	1.7	
CCc1cc2c(cc1OS(N)(=O)=O)CC[C@@H]1[C@@H]2CC[C@]2(C)[C@@H](CN(C)C)CC[C@@H]12	12.6	3.05	11.7	13.5	18.2	9.1	12.6		4.03		

Compound	GI50 (OVCAR-3) [µM]	GI50 (DU-145) [µM]	GI50 (UACC-62) [µM]	GI50 (HOP-62) [µM]	GI50 (SN12C) [µM]	GI50 (HCT-116) [µM]	GI50 (SF-539) [µM]	inhibition (Bos taurus) [%]	GI50 (MDA-MB-231) [µM]	IC50 [1] [µM]	GI50 (MCF7) [µM]
CCc1cc2c(cc1O)CC[C@@H]1[C@@H]2CC[C@@]2(C)[C@H]1CC[C@@H]2S(C)(=O)=O		> 100							> 100		
CCc1cc2c(cc1OS(N)(=O)=O)CC[C@@H]1[C@@H]2CC[C@]2(C)[C@@H](OS(N)(=O)=O)CC[C@@H]12	< 0.01		< 0.01	< 0.01	0.028		< 0.01	45		1.3	
CCc1cc2c(cc1O)CC[C@@H]1[C@@H]2CC[C@]2(C)[C@@H](CCN(C)C)CC[C@@H]12		7.96							4.74		
CCc1cc2c(cc1OS(N)(=O)=O)CC[C@@H]1[C@@H]2CC[C@@]2(C)[C@H]1CC[C@@H]2S(C)(=O)=O		0.11						28	0.23	3.6	
COc1cc2c(cc1OS(=O)(=O)N(C)C)CC[C@@H]1[C@@H]2CC[C@]2(C)C(=O)CC[C@@H]12										> 40	> 10
COc1cc2c(cc1OS(N)(=O)=O)CC[C@@H]1[C@@H]2CC[C@]2(C)[C@@H](NS(N)(=O)=O)CC[C@@H]12		6.13							5.6		
CCc1cc2c(cc1O)CC[C@@H]1[C@@H]2CC[C@]2(C)[C@@H](N)CC[C@@H]12		60.8									
COc1cc2c(cc1OS(N)(=O)=O)CC[C@@H]1[C@@H]2CC[C@]2(C)[C@@H](CC#N)CC[C@@H]12		0.062						78	0.071	1.3	
COc1cc2c(cc1O)CC[C@@H]1[C@@H]2CC[C@]2(C)[C@@H](CC#N)CC[C@@H]12		0.49							0.12		
COc1cc2c(cc1OS(N)(=O)=O)CC[C@@H]1[C@@H]2CC[C@]2(C)[C@@H](NS(C)(=O)=O)CC[C@@H]12	3.5	9.9	7.1	9.6	23.4	5.6	3.2		5.2		
CCc1cc2c(cc1O)CC[C@@H]1[C@@H]2CC[C@]2(C)[C@@H](NS(N)(=O)=O)CC[C@@H]12		> 100									
COc1cc2c(cc1O)CC[C@@H]1[C@@H]2CC[C@]2(C)[C@@H](NS(N)(=O)=O)CC[C@@H]12		58.6									
CCc1cc2c(cc1OS(N)(=O)=O)CC[C@@H]1[C@@H]2CC[C@]2(C)[C@@H](CCN(C)C)CC[C@@H]12		3.54							2.96		
COc1cc2c(cc1OS(N)(=O)=O)CC[C@@H]1[C@@H]2CC[C@]2(C)[C@@H](OS(N)(=O)=O)CC[C@@H]12	< 0.01		< 0.01	0.051		0.045	0.036	28		2.2	
CCc1cc2c(cc1O)CC[C@@H]1[C@@H]2CC[C@]2(C)[C@@H](OS(C)(=O)=O)CC[C@@H]12		5.58									
CCc1cc2c(cc1OS(N)(=O)=O)CC[C@@H]1[C@@H]2CC[C@]2(C)[C@@H](CC#N)CC[C@@H]12		0.054							0.141		
COc1cc2c(cc1O)CC[C@@H]1[C@@H]2CC[C@]2(C)C(OS(N)(=O)=O)CC[C@@H]12 (some centres undefined)										> 40	
